ChEMBL document CHEMBL4346686, “Discovery and biological evaluation of novel androgen receptor antagonist for castration-resistant prostate cancer” (Eur J Med Chem, 2019)
Active and inactive are the calls of the source. The calls are words filed in the database; no cut-off is given here.

Legend:
[1] = Antiproliferative activity against human LNCaP-AR cells assessed as reduction in cell viability incubated for 6 days by CCK8 assay; format: functional, cell-based; conditions: 144 h
Method in brief: (§1)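 Cells seeded (2×10^4 per well for VCaP, 1–3×10^3 for the others) and compound added after 24 h as a 9-point, 3-fold serial dilution. Exposure 6 days, then CCK-8 for 1–4 h and absorbance at 450 nm. IC50 from curve fit, mean of at least two independent experiments run in duplicate.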

CWR22R = test: Antiproliferative activity against human 22Rv1 cells assessed as reduction in cell viability incubated for 6 days by CCK8 assay; format: functional, cell-based; conditions: 22Rv1, 144 h; method in brief: as §1
PC-3 = test: Antiproliferative activity against human PC3 cells assessed as reduction in cell viability incubated for 6 days by CCK8 assay; format: functional, cell-based; conditions: PC-3, 144 h; method in brief: as §1
VCaP = test: Antiproliferative activity against human VCaP cells assessed as reduction in cell viability incubated for 6 days by CCK8 assay; format: functional, cell-based; conditions: 144 h; method in brief: as §1
[2] = target: T1, Androgen receptor (Homo sapiens) (UniProt P10275); test: Antagonist activity at androgen receptor in human VCaP cells assessed as inhibition of R1881-induced PSA mRNA expression at 5 uM after 24 hrs by qRT-PCR analysis; format: cell-based
T1 sequence (whole entry): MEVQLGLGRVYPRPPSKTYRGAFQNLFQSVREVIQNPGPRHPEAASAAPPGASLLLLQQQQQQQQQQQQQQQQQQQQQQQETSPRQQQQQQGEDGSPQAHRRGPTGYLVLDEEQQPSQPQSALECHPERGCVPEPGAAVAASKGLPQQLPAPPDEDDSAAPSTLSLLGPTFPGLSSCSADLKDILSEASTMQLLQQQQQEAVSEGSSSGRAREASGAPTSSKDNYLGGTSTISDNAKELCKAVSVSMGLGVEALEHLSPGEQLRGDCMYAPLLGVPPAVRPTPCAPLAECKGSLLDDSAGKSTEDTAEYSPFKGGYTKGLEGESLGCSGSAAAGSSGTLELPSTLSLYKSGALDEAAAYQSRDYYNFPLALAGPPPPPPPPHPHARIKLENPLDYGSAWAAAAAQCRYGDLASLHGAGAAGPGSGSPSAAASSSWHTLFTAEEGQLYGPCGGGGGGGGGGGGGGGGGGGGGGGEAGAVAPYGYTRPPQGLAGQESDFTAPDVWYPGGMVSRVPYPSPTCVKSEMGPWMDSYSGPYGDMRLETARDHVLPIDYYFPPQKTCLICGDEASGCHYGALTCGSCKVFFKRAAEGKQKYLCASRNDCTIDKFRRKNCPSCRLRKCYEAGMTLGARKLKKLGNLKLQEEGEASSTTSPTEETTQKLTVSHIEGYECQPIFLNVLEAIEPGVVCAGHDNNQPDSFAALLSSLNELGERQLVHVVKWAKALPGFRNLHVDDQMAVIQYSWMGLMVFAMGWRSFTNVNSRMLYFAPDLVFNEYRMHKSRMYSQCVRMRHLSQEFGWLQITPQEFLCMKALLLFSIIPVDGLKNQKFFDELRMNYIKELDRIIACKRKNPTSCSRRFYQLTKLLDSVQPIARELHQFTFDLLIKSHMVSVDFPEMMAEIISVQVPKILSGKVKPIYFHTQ
Method in brief: (§2)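 VCaP cells kept 48 h in DMEM with 5% charcoal-stripped FBS, then treated 24 h with compound plus 0.2 nM R1881. RNA extracted with TRIzol, reverse-transcribed, and PSA or FKBP5 mRNA quantified by qRT-PCR normalized to GAPDH. Expressed relative to DMSO-treated samples; mean ± SD, n = 3, two-tailed t-test.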

[3] = target: T1, Androgen receptor (Homo sapiens); test: Antagonist activity at androgen receptor in human VCaP cells assessed as inhibition of R1881-induced FKBP5 mRNA expression at 5 uM after 24 hrs by qRT-PCR analysis; format: cell-based; method in brief: as §2
[4] = target: T2, Steroid 17-alpha-hydroxylase/17,20 lyase (Homo sapiens, UniProt P05093); test: Inhibition of C-myc/DDK tagged human CYP17A1 expressed in HEK293T cells assessed as reduction in formation of 17-OHP at 10 uM incubated for 30 mins by LC-MS/MS analysis; format: cell-based; conditions: 0.5 h
T2 sequence (P05093 whole entry): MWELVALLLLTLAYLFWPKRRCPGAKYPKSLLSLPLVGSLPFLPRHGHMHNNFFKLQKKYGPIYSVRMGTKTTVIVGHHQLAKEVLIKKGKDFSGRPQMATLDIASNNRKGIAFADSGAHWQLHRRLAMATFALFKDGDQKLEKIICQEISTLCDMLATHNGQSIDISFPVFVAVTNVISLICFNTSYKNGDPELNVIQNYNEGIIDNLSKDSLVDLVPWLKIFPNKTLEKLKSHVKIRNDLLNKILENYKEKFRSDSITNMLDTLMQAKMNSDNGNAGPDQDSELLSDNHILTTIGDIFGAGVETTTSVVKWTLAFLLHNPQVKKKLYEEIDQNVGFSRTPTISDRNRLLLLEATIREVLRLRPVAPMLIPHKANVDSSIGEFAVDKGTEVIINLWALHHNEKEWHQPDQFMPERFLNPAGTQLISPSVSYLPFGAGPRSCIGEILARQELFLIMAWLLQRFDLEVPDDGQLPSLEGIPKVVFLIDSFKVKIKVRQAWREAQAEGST
Method in brief: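 CYP17A1 activity measured as 17α-hydroxyprogesterone formation in 50 mM Tris pH 7.4, 5 mM MgCl2. Incubation 30 min at 37 °C, quenched with 20% trichloroacetic acid; product quantified by LC-MS/MS. Mean ± SD, n = 2.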

L02 = test: Antiproliferative activity against human L02 cells assessed as reduction in cell viability incubated for 6 days by CCK8 assay; format: cell-based; conditions: L02, 144 h; method in brief: as §1

N#Cc1ccc(N2CCc3cc(-c4cncnc4)ccc32)cc1C(F)(F)F
IC50 [1]: 21 µM

CCN(c1cccc(-n2ccnc2)c1)c1ccc(C#N)c(C(F)(F)F)c1
IC50 [1]: 0.58 µM
IC50 (CWR22R): 19 µM
IC50 (PC-3): > 30 µM
IC50 (VCaP): > 30 µM

CCN(c1ccc(C#N)c(Cl)c1)c1cc(-c2cncnc2)ccc1C
IC50 [1]: 0.4 µM
IC50 (CWR22R): > 30 µM
IC50 (PC-3): > 30 µM
IC50 (VCaP): 3.92 µM
inhibition [2]: Active
inhibition [3]: Active

Cc1noc(C)c1-c1cccc(Oc2ccc(C#N)c(C(F)(F)F)c2)c1
IC50 [1]: 1.67 µM

C[C@]12CC[C@H](O)CC1=CC[C@@H]1[C@@H]2CC[C@]2(C)C(n3cnc4ccccc43)=CC[C@@H]12 [GALETERONE]
inhibition at 10 µM [4]: 50%

CCN(c1ccc(C#N)c(Cl)c1)c1cc(-c2cccnc2)ccc1C
IC50 [1]: 0.33 µM
IC50 (CWR22R): 2 µM
IC50 (L02): 12.7 µM
IC50 (PC-3): 11 µM
IC50 (VCaP): 1.27 µM
inhibition [2]: Active
inhibition [3]: Active

CCN(c1ccc(C#N)c(Cl)c1)c1cc(-c2ccncc2)ccc1C
IC50 [1]: 0.48 µM
IC50 (CWR22R): 1.03 µM
IC50 (L02): 1.73 µM
IC50 (PC-3): 3.58 µM
IC50 (VCaP): 2.9 µM

CCN(c1cccc(-c2cncnc2)c1)c1ccc(C#N)c(Cl)c1
IC50 [1]: 0.36 µM
IC50 (CWR22R): > 30 µM
IC50 (PC-3): > 30 µM
IC50 (VCaP): > 30 µM

CCN(c1ccc(C#N)c(Cl)c1)c1cc(-n2cnc3ccccc32)ccc1C
IC50 [1]: 0.39 µM
IC50 (CWR22R): 3.04 µM
IC50 (PC-3): 8.16 µM
IC50 (VCaP): 8.56 µM

N#Cc1ccc(N2CCc3cc(-c4cnc5ccccc5c4)ccc32)cc1C(F)(F)F
IC50 [1]: 11.5 µM

CCN(c1ccc(C#N)c(Cl)c1)c1cc(-n2ccnc2)ccc1C
IC50 [1]: 0.32 µM
IC50 (CWR22R): > 30 µM
IC50 (L02): 15 µM
IC50 (PC-3): > 30 µM
IC50 (VCaP): > 30 µM

CCN(c1ccc(C#N)c(Cl)c1)c1cc(-c2ccco2)ccc1C
IC50 [1]: 0.49 µM
IC50 (CWR22R): > 30 µM
IC50 (PC-3): > 30 µM
IC50 (VCaP): > 30 µM

CCN(c1ccccn1)c1cc(-c2c(C)noc2C)ccc1C
IC50 [1]: 0.63 µM
IC50 (CWR22R): 5.43 µM
IC50 (L02): 4.42 µM
IC50 (PC-3): 4.8 µM
IC50 (VCaP): 0.87 µM

CCN(c1ccc(C#N)c(Cl)c1)c1cc(-c2cccs2)ccc1C
IC50 [1]: 0.38 µM
IC50 (CWR22R): 22 µM
IC50 (PC-3): > 30 µM

CCN(c1ccc(C#N)c(Cl)c1)c1cc(-c2cnc3ccccc3c2)ccc1C
IC50 [1]: 1.98 µM
IC50 (PC-3): 3.57 µM
IC50 (VCaP): 25.3 µM

CCN(c1ccc(C#N)c(C(F)(F)F)c1)c1cc(-n2ccnc2)ccc1C
IC50 [1]: 0.4 to 0.56 µM
IC50 (CWR22R): 16.3 µM
IC50 (PC-3): > 30 µM
IC50 (VCaP): 3.92 to 30 µM

N#Cc1ccc(N2CCc3cc(-c4cccnc4)ccc3C2)cc1C(F)(F)F
IC50 [1]: 0.76 µM
IC50 (CWR22R): 4.79 µM
IC50 (VCaP): 2.53 µM

N#Cc1ccc(N2CCc3cc(-c4cncnc4)ccc3C2)cc1C(F)(F)F
IC50 [1]: 1.67 µM

CCN(c1ccc(C#N)c(Cl)c1)c1cc(-c2c[nH]nc2C)ccc1C
IC50 [1]: 0.32 µM
IC50 (CWR22R): 5.38 µM
IC50 (L02): 5.78 µM
IC50 (PC-3): 9.03 µM
IC50 (VCaP): 3.19 µM

Cc1ccc(-c2c(C)noc2C)cc1Nc1ccncc1
IC50 [1]: 3.7 µM
IC50 (VCaP): 1.97 µM
inhibition [2]: Active
inhibition [3]: Active

CCN(c1ccc(C#N)c(Cl)c1)c1cc(C2=CCCCC2)ccc1C
IC50 [1]: 2.55 µM
IC50 (VCaP): 20 µM

CCN(c1ccc(C#N)c(Cl)c1)c1cc(-c2ccoc2)ccc1C
IC50 [1]: 0.48 µM
IC50 (CWR22R): > 30 µM
IC50 (PC-3): > 30 µM
IC50 (VCaP): 4.01 µM

CCN(c1cccc(-n2ccnc2)c1)c1ccc(C#N)c(Cl)c1
IC50 [1]: 0.33 µM
IC50 (CWR22R): > 30 µM
IC50 (L02): 23.2 µM
IC50 (PC-3): > 30 µM
IC50 (VCaP): > 30 µM

CCN(c1ccc(C#N)c(Cl)c1)c1cc(-c2ccc(F)nc2)ccc1C
IC50 [1]: 0.41 µM
IC50 (CWR22R): 16.5 µM
IC50 (PC-3): > 30 µM
IC50 (VCaP): > 30 µM

CCN(c1ccncc1)c1cc(-c2c(C)noc2C)ccc1C
IC50 [1]: 2.88 µM
IC50 (VCaP): 2.01 µM

CCN(c1ccc(C#N)c(Cl)c1)c1cc(-c2cn[nH]c2)ccc1C
IC50 [1]: 0.7 µM
IC50 (CWR22R): > 30 µM
IC50 (PC-3): 15.3 µM

N#Cc1ccc(N2CCc3cc(-c4ccncc4)ccc3C2)cc1C(F)(F)F
IC50 [1]: 0.98 µM
IC50 (CWR22R): 6.94 µM
IC50 (VCaP): 3.5 µM

N#Cc1ccc(N2CCCc3c(-c4ccncc4)cccc32)cc1C(F)(F)F
IC50 [1]: 0.07 µM
IC50 (CWR22R): 15 µM
IC50 (L02): 6.38 µM
IC50 (PC-3): 28.7 µM
IC50 (VCaP): > 30 µM

Cc1noc(C)c1-c1cccc2c1CCCN2c1ccc(C#N)c(C(F)(F)F)c1
IC50 [1]: 1.42 µM
IC50 (VCaP): > 30 µM

N#Cc1ccc(N2CCCc3c(-c4cccnc4)cccc32)cc1C(F)(F)F
IC50 [1]: 0.12 µM
IC50 (CWR22R): 12.3 µM
IC50 (L02): 10.5 µM
IC50 (PC-3): 7.97 µM
IC50 (VCaP): 13.5 µM

Cn1nccc1-c1cccc2c1CCCN2c1ccc(C#N)c(C(F)(F)F)c1
IC50 [1]: 0.24 µM
IC50 (CWR22R): 10.4 µM
IC50 (PC-3): 9.8 µM
IC50 (VCaP): > 30 µM

C[C@]12CC[C@H](O)CC1=CC[C@@H]1[C@@H]2CC[C@]2(C)C(c3cccnc3)=CC[C@@H]12 [ABIRATERONE]
inhibition at 10 µM [4]: 100%

CCN(c1ccc(C#N)c(Cl)c1)c1cc(-c2c(C)noc2C)ccc1C
IC50 [1]: 0.19 µM
IC50 (CWR22R): 2.99 µM
IC50 (L02): 8.67 µM
IC50 (PC-3): 4.84 µM
IC50 (VCaP): 1.2 µM

CCN(c1ccc(C#N)c(Cl)c1)c1cc(-c2ccnn2C)ccc1C
IC50 [1]: 0.17 µM
IC50 (CWR22R): 4.33 µM
IC50 (L02): 6.23 µM
IC50 (PC-3): 7.29 µM
IC50 (VCaP): 1.67 µM
inhibition [2]: Active
inhibition [3]: Active

N#Cc1ccc(N2CCc3cc(-c4cnc5ccccc5c4)ccc3C2)cc1C(F)(F)F
IC50 [1]: 0.98 µM
IC50 (CWR22R): 25.9 µM
IC50 (PC-3): 25.1 µM
IC50 (VCaP): > 30 µM

CCN(c1cccc(-c2ccccc2)c1)c1ccc(C#N)c(Cl)c1
IC50 [1]: 1.29 µM

CCN(c1ccc(C#N)c(Cl)c1)c1cc(-n2cccn2)ccc1C
IC50 [1]: 0.29 µM
IC50 (CWR22R): > 30 µM
IC50 (PC-3): 15.7 µM
IC50 (VCaP): 2.34 µM

N#Cc1ccc(N2CCc3cc(-c4cccnc4)ccc32)cc1C(F)(F)F
IC50 [1]: 1.24 µM

CCN(c1ccc(C#N)c(Cl)c1)c1cc(-c2ccccc2)ccc1C
IC50 [1]: 2.78 µM
IC50 (CWR22R): > 30 µM
IC50 (L02): > 30 µM
IC50 (VCaP): > 30 µM
